Laboratory results as given in ChEMBL document CHEMBL4316610, “Synthesis and Biological Studies of (+)-Liquiditerpenoic Acid A (Abietopinoic Acid) and Representative Analogues: SAR Studies” (J Nat Prod, 2019).
Calls of active or inactive are those of the source. No cut-off for these calls is given here.

Assays:
[1] = target: T1, GABA-A receptor; alpha-1/beta-2/gamma-2 (Homo sapiens) (UniProt P14867+P47870+P18507); assay: Modulation of recombinant wild type GABAA receptor alpha1beta2gamma2S (unknown origin) expressed in Xenopus laevis oocytes assessed as increase in GABA-evoked chloride current at 10 uM at -70 mV holding potential by two-microelectrode voltage clamp assay relative to control; assay type: cell-based
Outline: (§1)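 Two-microelectrode voltage clamp at -70 mV on Xenopus laevis oocytes expressing α1β2γ2S GABA-A receptors. GABA EC5 (4-5 μM), set individually for each oocyte, applied for 20 s alone, then co-applied with compound at 10 or 100 μM. Potentiation of GABA-evoked current is reported. Dehydroabietic acid served as positive control. Mean ± SEM from at least three oocytes and two oocyte batches.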

[2] = tested on: T47D; assay: Antiproliferative activity against human T47D cells after 48 hrs by SRB assay; assay type: functional
[3] = Cytotoxicity against mouse J774 cells assessed as reduction in cell viability after 48 hrs by resazurin dye-based fluorometric analysis
Outline: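 The CC50 is taken as the concentration giving a 50% reduction in cell viability of treated cultures compared with untreated cells.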

[4] = tested on: WiDr; assay: Antiproliferative activity against human WiDr cells after 48 hrs by SRB assay; assay type: functional
[5] = target: T1, GABA-A receptor; alpha-1/beta-2/gamma-2 (Homo sapiens); assay: Modulation of recombinant wild type GABAA receptor alpha1beta2gamma2S (unknown origin) expressed in Xenopus laevis oocytes assessed as increase in GABA-evoked chloride current at 100 uM at -70 mV holding potential by two-microelectrode voltage clamp assay relative to control; assay type: cell-based; outline: as §1
[6] = tested on: SW1573; assay: Antiproliferative activity against human SW1573 cells after 48 hrs by SRB assay; assay type: functional; settings: SW1573, 48 h
[7] = Selectivity index, ratio of CC50 for mouse J774 cells to IC50 for Leishmania guyanensis 141/93 promastigotes; assay type: toxicity; settings: read-out: Ratio CC50/IC50
[8] = tested on: HeLa; assay: Antiproliferative activity against human HeLa cells after 48 hrs by SRB assay; assay type: functional
[9] = tested on: Leishmania infantum; assay: Antileishmanial activity against Leishmania infantum MCAN/ES/96/BCN150 promastigotes after 48 hrs by resazurin dye-based fluorometric analysis; assay type: functional, organism-based
Outline: (§2)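 The IC50 is taken as the compound concentration giving a 50% reduction in parasites, reported with SD.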

[10] = tested on: A549; assay: Antiproliferative activity against human A549 cells after 48 hrs by SRB assay; assay type: functional; settings: A549, 48 h
[11] = tested on: Leishmania donovani; assay: Antileishmanial activity against Leishmania donovani MHOM/IN/80/DD8 promastigotes after 48 hrs by resazurin dye-based fluorometric analysis; assay type: functional, organism-based; outline: as §2
[12] = Selectivity index, ratio of CC50 for mouse J774 cells to IC50 for Leishmania donovani MHOM/IN/80/DD8 promastigotes; assay type: toxicity; settings: read-out: Ratio CC50/IC50
[13] = Selectivity index, ratio of CC50 for mouse J774 cells to IC50 for Leishmania infantum MCAN/ES/96/BCN150 promastigotes; assay type: toxicity; settings: read-out: Ratio CC50/IC50
[14] = Selectivity index, ratio of CC50 for mouse J774 cells to IC50 for Leishmania amazonensis MHOM/Br/79/Mari promastigotes; assay type: toxicity; settings: read-out: Ratio CC50/IC50
[15] = tested on: Leishmania guyanensis; assay: Antileishmanial activity against Leishmania guyanensis 141/93 promastigotes after 48 hrs by resazurin dye-based fluorometric analysis; assay type: functional, organism-based; outline: as §2
[16] = tested on: Leishmania amazonensis; assay: Antileishmanial activity against Leishmania amazonensis MHOM/Br/79/Mari promastigotes after 48 hrs by resazurin dye-based fluorometric analysis; assay type: functional, organism-based; outline: as §2
[17] = tested on: HBL-100; assay: Antiproliferative activity against human HBL100 cells after 48 hrs by SRB assay; assay type: functional; settings: HBL-100, 48 h
[18] = tested on: KOPN-8; assay: Antiproliferative activity against human KOPN8 cells after 72 hrs by CellTiter-Glo luminescent cell viability assay; assay type: functional, cell-based; settings: KOPN-8, 72 h
[19] = tested on: KOPN-8; assay: Induction of apoptosis in human KOPN8 cells assessed as late apoptotic cells at 20 uM after 32 hrs by Annexin V-FITC/propidium iodide staining-based flow cytometric analysis relative to control; assay type: functional
[20] = tested on: BJ; assay: Antiproliferative activity against human BJ cells after 72 hrs by CellTiter-Glo luminescent cell viability assay; assay type: ADME, cell-based
[21] = tested on: UoC-B1; assay: Antiproliferative activity against human UOCB1 cells after 72 hrs by CellTiter-Glo luminescent cell viability assay; assay type: functional, cell-based; settings: UoC-B1, 72 h
[22] = Antiproliferative activity against mouse leukemia cells overexpressing BCR/ABL after 72 hrs by CellTiter-Glo luminescent cell viability assay; assay type: functional, cell-based
[23] = tested on: NALM-6; assay: Antiproliferative activity against human NALM6 cells after 72 hrs by CellTiter-Glo luminescent cell viability assay; assay type: functional, cell-based; settings: NALM-6, 72 h
[24] = tested on: NALM-6; assay: Cell cycle arrest in human NALM6 cells assessed as accumulation at G0/G1 phase at 10 uM after 24 hrs by propidium iodide staining-based flow cytometric analysis; assay type: functional
Outline: (§3)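 Phosphatidylserine exposure read by Annexin V-FITC/propidium iodide flow cytometry; DNA content by PI staining for cell-cycle distribution.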

[25] = tested on: SUP-B15; assay: Antiproliferative activity against human SUP-B15 cells after 72 hrs by CellTiter-Glo luminescent cell viability assay; assay type: functional, cell-based; settings: SUP-B15, 72 h
[26] = tested on: NALM-6; assay: Cell cycle arrest in human NALM6 cells assessed as accumulation at G2/M phase at 10 uM after 24 hrs by propidium iodide staining-based flow cytometric analysis; assay type: functional; outline: as §3
[27] = tested on: NALM-6; assay: Induction of apoptosis in human NALM6 cells at 10 uM after 24 hrs by Annexin V-FITC/propidium iodide staining-based flow cytometric analysis; assay type: functional, cell-based; outline: as §3
[28] = tested on: SW1573; assay: Antiproliferative activity against human SW1573 cells; assay type: functional
[29] = tested on: HeLa; assay: Antiproliferative activity against human HeLa cells; assay type: functional
[30] = tested on: A549; assay: Antiproliferative activity against human A549 cells; assay type: functional
[31] = tested on: HBL-100; assay: Antiproliferative activity against human HBL100 cells; assay type: functional
[32] = tested on: T47D; assay: Antiproliferative activity against human T47D cells; assay type: functional
[33] = tested on: WiDr; assay: Antiproliferative activity against human WiDr cells; assay type: functional
[34] = Leishmania infantum, MCAN/ES/96/BCN150, 48 h, read-out: IC50
[35] = Leishmania donovani, MHOM/IN/80/DD8, 48 h, read-out: IC50
[36] = Leishmania donovani, MHOM/IN/80/DD8, 48 h, read-out: log(1/IC50) (converted)
[37] = Leishmania guyanensis, 141/93, 48 h, read-out: IC50
[38] = Leishmania amazonensis, MHOM/Br/79/Mari, 48 h, read-out: IC50

Row | Structure (SMILES) | Activity [1] | CC50 at 48 h [3] | Activity [5] | selectivity ratio [7] | IC50 [9, 34] | IC50 [11, 35] | IC50 [11, 36] | selectivity ratio [12] | selectivity ratio [13] | selectivity ratio [14] | IC50 [15, 37] | IC50 [16, 38] | other results
1 | COC(=O)[C@]1(C)CCC[C@]2(C)c3cc(O)c(C(C)C)cc3CC[C@@H]12 | 23.7% | 34.2 µM | 378% | 5.8 | 5 µM | 9.21 µM | 9.21 µM | 3.7 | 6.8 | 8.7 | 5.9 µM | 3.9 µM | GI50 [2]: 19 µM; GI50 [4]: 23 µM; GI50 [6]: 11 µM; GI50 [8]: 5.8 µM; GI50 [10]: 9.4 µM; GI50 [17]: 9.7 µM
2 | COC(=O)[C@]1(C)CCC[C@]2(C)c3cc(O)c(C(C)C)cc3C(=O)C[C@@H]12 | 37.4% | 154 µM | 242% |  |  |  |  |  |  |  |  |  | 
3 | CC(C)c1cc2c(cc1O)[C@@]1(C)CCC[C@@](C)(CO)[C@@H]1CC2=O | 4.5% | 14.4 µM | -30.3% | 0.9 | 9.7 µM | 19.7 µM | 19.7 µM | 0.7 | 1.5 | 1.4 | 16.5 µM | 10.2 µM | 
4 | COC(=O)[C@]1(C)CCC[C@]2(C)c3cc(OC(C)=O)c(C(C)C)cc3CC[C@@H]12 | 5.1% | 26.5 µM | 26.3% | 4.8 | 1.3 µM | 8.1 µM | 8.12 µM | 3.3 | 20.4 | 8.2 | 5.5 µM | 3.2 µM | EC50 [18]: 21 µM; GI50 [2]: 14 µM; Activity [19]: >85%; EC50 [20]: Non-Toxic; GI50 [4]: 16 µM; EC50 [21]: > 40 µM; GI50 [6]: 12 µM; GI50 [8]: 4.4 µM; EC50 [22]: 14.3 µM; GI50 [10]: 11 µM; EC50 [23]: 8.8 µM; Activity [24]: Active; EC50 [25]: 20.2 µM; Activity [26]: Active; Activity [27]: inactive; GI50 [17]: 15 µM
5 | CC(C)c1cc2c(cc1O)[C@@]1(C)CCC[C@@](C)(C(=O)O)[C@@H]1CC2 | 8.9% | 85.8 µM | 12.1% | 1.2 | 43.6 µM | 58.1 µM | 58.1 µM | 1.5 | 2 | 1.6 | 71.4 µM | 54.1 µM | 
6 | COC(=O)[C@]1(C)CCC[C@]2(C)c3ccc(C(C)C)cc3CC[C@@H]12 [METHYL DEHYDROABIETATE] |  |  |  |  |  |  |  |  |  |  |  |  | GI50 [28]: 22 µM; GI50 [29]: 15 µM; GI50 [30]: 15 µM; GI50 [31]: 19 µM; GI50 [32]: 16 µM; GI50 [33]: 10 µM
7 | CCCCCCCCCCCCCCCCOP(=O)([O-])OCC[N+](C)(C)C [MILTEFOSINE] |  |  |  | 7.5 |  |  |  | 909 | 40.1 | 2.9 |  |  | 
8 | CC(C)c1cc2c(cc1O)[C@@]1(C)CCC[C@@](C)(C(=O)O)[C@@H]1CC2=O | -2% | 219 µM | -21.1% |  |  |  |  |  |  |  |  |  | IC50 [9]: Not Active; IC50 [11]: Not Active; IC50 [15]: Not Active; IC50 [16]: Not Active
9 | CC(C)c1cc2c(cc1O)[C@@]1(C)CCC[C@@](C)(CO)[C@@H]1CC2 [18-HYDROXYFERRUGINOL] | 29.3% | 23.4 µM | 154% | 1.9 | 0.7 µM | 13.9 µM | 13.9 µM | 1.7 | 33.4 | 3 | 12.5 µM | 7.7 µM | 
10 | COc1cc([C@@H]2c3cc4c(cc3[C@@H](O[C@@H]3O[C@@H]5CO[C@@H](C)O[C@H]5[C@H](O)[C@H]3O)[C@H]3COC(=O)[C@H]23)OCO4)cc(OC)c1O [ETOPOSIDE] |  |  |  |  |  |  |  |  |  |  |  |  | GI50 [2]: 22 µM; GI50 [4]: 23 µM; GI50 [6]: 15 µM; GI50 [8]: 3.3 µM; GI50 [10]: 1.5 µM; GI50 [17]: 1.4 µM
11 | CN[C@@H]1C[C@H]2O[C@@](C)([C@@H]1OC)n1c3ccccc3c3c4c(c5c6ccccc6n2c5c31)C(=O)NC4 [STAUROSPORINE] |  |  |  |  |  |  |  |  |  |  |  |  | EC50 [22]: 0.35 µM; EC50 [23]: 1.4 µM
